Shown are actives, neighbours in structure and some others; about 2.9% of the full set was active somewhere.
A3G deaminase = APOBEC3G DNA deaminase inhibitors, primary screen, biochemical, fluorescence, single-stranded DNA substrate, uHTS; DNA dC->dU-editing enzyme APOBEC-3G (Homo sapiens), Q9HC16; recombinant A3G, ssDNA deamination FAM/TAMRA fluorescence; inhibition, % at 20 µM; 330,000 tested, 0.28% active;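 active = inhibition of at least 40% at 20 µM, with no more than 30% in the related APOBEC3A deaminase screen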;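 also: plate controls were DMSO wells with A3G for no effect and wells lacking A3G enzyme for full effect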
PRMT1 FP inh = PRMT1 methyltransferase inhibitors, primary screen, biochemical, fluorescence polarization | 370,000 tested, 1.3% active | inhibition, % at 2.79 µM | Protein arginine N-methyltransferase 1 (Homo sapiens), Q99873 | recombinant PRMT1, activity-based probe fluorescence polarization;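 active = inhibition above about 21% made by adding two undisclosed values, limit read from the data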
Target sequence (Q99873 whole entry, looked up): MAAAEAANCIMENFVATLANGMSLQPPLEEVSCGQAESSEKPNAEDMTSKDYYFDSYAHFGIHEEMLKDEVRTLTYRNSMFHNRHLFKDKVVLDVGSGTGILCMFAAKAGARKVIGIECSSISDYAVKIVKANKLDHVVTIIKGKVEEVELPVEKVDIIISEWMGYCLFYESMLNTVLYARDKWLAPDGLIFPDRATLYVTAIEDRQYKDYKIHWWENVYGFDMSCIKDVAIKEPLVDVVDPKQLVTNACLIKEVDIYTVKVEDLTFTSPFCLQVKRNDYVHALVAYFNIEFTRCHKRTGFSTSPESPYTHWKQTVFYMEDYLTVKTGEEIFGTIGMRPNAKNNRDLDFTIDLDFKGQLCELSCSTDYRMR
HCV NS3 hel inh = inhibitors of HCV NS3 helicase, primary screen, biochemical, Cy5 molecular beacon fluorescence. AID 1800, 2009. NS3 helicase DNA unwinding. inhibition, % at 10.9 µM. 290,000 tested, 0.56% active. Hepatitis C virus NS3 helicase;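 active = inhibition above the mean of all tested compounds plus 3 SD, set per campaign, cut at about 35% in these data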;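 also: 0% = DMSO wells and 100% = thioflavine S control wells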
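test system = hepatitis C virus NS3 helicase domain fragment enzyme | reagent = annealed dual-labelled DNA beacon duplex, ATP-started | times = 1 h at 25 °C | detection = Cy5 fluorescence, 0 and 60 min reads | read-out basis = percent inhibition from t60/t0 fluorescence ratio | control set = DMSO and thioflavine S | replication = one well per compound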
APOBEC3A inh = APOBEC3A ssDNA deaminase inhibitors, primary screen, selectivity assay for APOBEC3G inhibitor project, biochemical, FAM/TAMRA oligo cleavage fluorescence. AID 493011, 2011. 330,000 tested, 0.41% active. inhibition, % at 20 µM. recombinant A3A, FAM/TAMRA ssDNA deamination fluorescence;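 active = at least 40% inhibition at 20 µM here, with at most 30% in a related deaminase screen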;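 also: plate controls were A3A with DMSO for no effect and wells lacking A3A enzyme for full effect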
Target sequence (P31941 whole entry, looked up): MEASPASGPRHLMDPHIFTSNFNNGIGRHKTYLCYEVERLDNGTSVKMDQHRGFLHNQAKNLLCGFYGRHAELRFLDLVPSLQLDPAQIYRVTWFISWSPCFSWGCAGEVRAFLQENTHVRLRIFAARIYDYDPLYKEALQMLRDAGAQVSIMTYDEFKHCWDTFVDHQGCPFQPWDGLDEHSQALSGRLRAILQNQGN
core dimer inh = inhibitors of HCV core protein dimerization, primary screen, biochemical, TR-FRET, high-throughput | 300,000 tested, 0.33% active | TR-FRET GST/Flag-core106 dimerization, 1536-well | AID 1899, 2009 | inhibition, % at 5 µM;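 active = inhibition above the mean of all tested compounds plus 3 SD, set per screening campaign, cut at about 45% in these data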
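System: GST-tagged and Flag-tagged HCV core protein residues 1-106 / Input: core106 proteins, GST 13.5 nM and Flag 17 nM / Buffer or medium: KF-containing HEPES buffer, pH 7.45, DTT, CHAPS, BSA / Probe or stimulus: Eu-anti-GST and XL665-anti-Flag labelled anti-tag antibodies / Schedule: 4 h, 22.5 °C incubation / Technique: TR-FRET 671 and 617 nm emission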
ABHD5-PLIN5 inh = ABHD5-PLIN5 interaction inhibitors, primary screen, cell lysate, split luciferase complementation, luminescence; Perilipin-5 (Homo sapiens) + 1-acylglycerol-3-phosphate O-acyltransferase ABHD5 (Homo …; Split G. princeps luciferase complementation, 4 h; inhibition, % at 4 µM; 360,000 tested, 0.78% active; AID 602281, 2012;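 active = inhibition above the mean inhibition across every tested compound plus 3 SD, cut at about 22% in these data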;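 also: 0% = DMSO only wells and the 100% control is not disclosed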
APOBEC3A confirm = APOBEC3A deaminase inhibitors, retest, confirmation, selectivity assay for APOBEC3G inhibitor project, biochemical, single concentration, fluorescence readout; shares compounds with APOBEC3A inh; recombinant A3A, ssDNA deaminase UDG fluorescence assay; inhibition, % at 20 µM; 1,400 tested, 63% active;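 active = inhibition reaching a set limit, 80% of the first screen's cutoff, at 20 µM in any replicate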;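 also: plate controls were DMSO wells with A3A for no effect and wells lacking A3A enzyme for full effect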
UDG A3A counter = E. coli UDG inhibitors, confirmation, counter-screen for APOBEC3A inhibitor project, biochemical, single concentration, fluorescence, FAM/TAMRA oligo. shares compounds with APOBEC3A inh. UDG counterscreen, FAM/TAMRA uracil oligo fluorescence. inhibition, % at 20 µM. 1,000 tested, under 10 active; call rule not given here
The depositor's hits bear a star; . = not tested or not shown.

SMILES | A3G deaminase | PRMT1 FP inh | HCV NS3 hel inh | APOBEC3A inh | core dimer inh | ABHD5-PLIN5 inh | APOBEC3A confirm | UDG A3A counter
CS(=O)(=O)c1ccc(Cl)c(NC(=O)CCCc2nc3ccccc3c(=O)[nH]2)c1 | 4 | 1 | . | 41* | -4 | -1 | 2 | .
CCOc1ccc2cc(C3CC(c4ccco4)=NN3S(=O)(=O)c3ccccc3)c(Cl)nc2c1 (stereo not drawn) | -2 | 3 | 19 | 2 | 20 | 1 | . | .
O=C(Nc1ccc(NC(=O)c2ccc(Cl)cc2Cl)cc1)c1cccs1 | 8 | -7 | 3 | 54* | 3 | -1 | 41* | -2
CCc1ccccc1NC(=O)NC1CCCCCCC1 | -2 | 4 | 2 | 0 | . | -2 | . | .
CCN1CCN(c2ccc(S(=O)(=O)N3CCCCC3)cc2NC(=O)CC(NC(C)=O)c2ccccc2)CC1 (stereo not drawn) | 13 | -1 | . | 88* | -5 | 0 | 65* | 3
COc1ccc(C(C(=O)NCC2CCCO2)N(C(=O)CNC(=O)c2ccco2)c2ccccc2)cc1OC (stereo not drawn) | 2 | 9 | -2 | -4 | -11 | 11 | . | .
CC(C)c1ccc(NC(=O)c2ccccc2NC(=O)C2CC=CCC2C(=O)O)cc1 (stereo not drawn) | -2 | 2 | 13 | 1 | . | -3 | . | .
CC1(C)CC(=O)C(C(C2=C(O)CC(C)(C)CC2=O)c2ccc([N+](=O)[O-])cc2)C(=O)C1 (stereo not drawn) | -1 | 14 | 2 | -1 | 2 | -3 | . | .
C[n+]1ccccc1/C=C/c1ccccc1Cl | 14 | 6 | -2 | 81* | . | 0 | 67* | -3
Cn1c(-[n+]2c(-c3ccccc3)cc(-c3ccccc3)cc2-c2ccccc2)nc2cc([N+](=O)[O-])ccc21 | 9 | 2 | -24 | 46* | -10 | -6 | 56* | 0
O=C(COC(=O)C1CCN(S(=O)(=O)c2cc([N+](=O)[O-])ccc2Cl)CC1)Nc1ncc(Cl)cc1Cl | 21 | 8 | 7 | 51* | 12 | 2 | 50* | -3
COc1ccc(NC(=S)NCCCN2CCCC2)cc1 | -2 | -9 | -1 | 41* | -2 | -3 | -8 | 0
COc1ccccc1N=Nc1[nH]c2ccc(C)cc2c1O | 6 | 3 | -4 | 66* | 0 | 3 | 53* | 0
O=C(NC(=S)Nc1ccccc1C(=O)O)c1cncc(Br)c1 | 12 | 2 | 4 | 41* | -2 | -8 | 18* | -3
CC(C)C[C@H](NC(=O)c1ccco1)C(=O)N1CCC[C@H]1C(=O)NCc1ccccc1 | . | 2 | . | . | . | . | . | .
COc1ccc(-c2[nH][nH]c(=O)c2NC(=O)c2ccccn2)cc1 | . | 2 | . | . | . | -24 | . | .
O=C(O)c1cc(-c2ccc(/C=C3/SC(=S)N(Cc4ccccc4)C3=O)o2)ccc1Cl | . | 14 | 23 | . | . | 5 | . | .
CCNc1ccc(S(=O)(=O)N(C)C)cc1[N+](=O)[O-] | 21 | -1 | 5 | 67* | -2 | 5 | 54* | .
CCC1(c2ccccc2)NC(=O)N(CC(=O)Nc2cc(Cl)ccc2N2CCOCC2)C1=O (stereo not drawn) | 5 | -5 | . | 47* | -8 | -8 | 8 | .
CCOC(=O)c1ccc2c(c1)n(CC)c(/C=C/N(C)c1ccccc1)[n+]2CC | 17 | -2 | -15 | 57* | 5 | 8 | 79* | 3
CC(=O)N1CCN(C(=O)c2ccc3oc(CCCc4ccccc4)nc3c2)CC1 | -1 | 1 | 13 | 4 | -16 | -2 | . | .
c1ccc(-c2cccc(CNc3nc(-c4ccccn4)nnc3-c3ccccc3)c2)cc1 | . | 0 | . | . | . | . | . | .
COc1ccc(CCNC(=O)Cc2c(Cl)cccc2Cl)cc1 | 3 | -2 | 10 | 44* | -2 | -3 | 7 | .
CCC(C)c1ccc(S(=O)(=O)N2CCN(CC(O)COCC3CCCO3)CC2)cc1 (stereo not drawn) | -9 | 3 | . | 55* | . | -6 | -11 | 1
COC(=O)C1=C(C)N(Cc2ccccc2)C(=NCC(C)C)N[C@H]1c1ccccc1 | 14 | . | -83 | 64* | 3 | . | 58* | -2
SMILES | A3G deaminase | PRMT1 FP inh | HCV NS3 hel inh | APOBEC3A inh | core dimer inh | ABHD5-PLIN5 inh | APOBEC3A confirm | UDG A3A counter
Cc1ccc(C)c(N(C(=O)c2csnn2)C(C(=O)NC2CCCC2)c2ccncc2)c1 (stereo not drawn) | 3 | 5 | 11 | 0 | -1 | 5 | . | .
CCc1cc2c(nc1CC)CCCN2Cc1ccccc1C(F)(F)F | . | -2 | . | . | . | . | . | .
C#CCOCCOCCOCCNc1nc(N2CCN(C(=O)CCCCCCCCCCNC(=O)[C@H](CO)n3cc(CCCSC)nn3)CC2)nc(N2CCN(C(=O)CCCCCCCCCCNC(=O)[C@H](CCCCN)n3cc(C[C@@H](C)CC)nn3)CC2)n1 | -1 | . | . | 0 | 15 | . | . | .
CCN1CCN(c2ccc(S(=O)(=O)N3CCOCC3)cc2NC(=O)C(C)Oc2ccc(Cl)cc2)CC1 (stereo not drawn) | 11 | 0 | . | 56* | -3 | 1 | 44* | 2
Cc1ccc(S(=O)(=O)Nc2ccc(Br)cc2C(NCC(=O)O)c2ccccc2)cc1 (stereo not drawn) | -12 | -2 | -6 | -1 | 11 | 2 | . | .
COc1cc(/C=C(/C#N)C(=O)NCCCc2ccccc2)ccc1OCC(=O)O | 11 | -1 | 3 | 40* | 6 | 13 | 67* | 1
CCN1CCN(c2ccc(S(=O)(=O)N3CCCCC3)cc2NC(=O)/C=C/c2ccc(F)cc2)CC1 | 22 | -1 | . | 61* | -5 | 4 | 64* | 0
COC(=O)[C@]12C[C@H](CC(=O)NCCCN3CCCC3=O)C(=O)N(Cc3cccc4ccccc34)C1=C[C@H](C1CCCC1)O[C@@H]2C | . | -1 | . | . | . | . | . | .
COc1cc(/C=C/C(=O)OCC(=O)NCc2ccco2)ccc1O | -10 | 2 | . | -3 | -1 | 7 | . | .
CCC(C#Cc1ccccc1)N(C)C(N)=NC(=O)/C=C/c1ccccc1 (stereo not drawn) | . | -7 | . | . | . | . | . | .
COCCCNC(=O)/C(C#N)=C/c1cccc(NC(=O)c2ccccc2Cl)c1 | -3 | 5 | 0 | -1 | 7 | 13 | . | .
Nn1c(SCC(=O)NCCC2=CCCCC2)nnc1-c1cccnc1 | -8 | -3 | . | 2 | . | -8 | . | .
